# Rows were chosen to be rich in hits. Some 1.9% of all compounds tested hit in one or more screens of this group.
# SUMO1-SIM PPI = SUMO1-SIM interaction modulation. P63165. SUMO1 binding to a labelled peptide, TR-FRET, 1 h. inhibition, % at 20 µM. 0.33% of 360,000 active; in the data active = inhibition above about 37%
# STEP inh = STEP (human) phosphatase inhibition. P54829. recombinant STEP, OMFP fluorogenic substrate, fluorescence. inhibition, % at 20 µM. 0.25% of 360,000 active;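 active = inhibition at 20 µM, scaled per plate between control wells, above about 37%, limit read from the data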;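 note: 0% = DMSO with enzyme and substrate and 100% = substrate only without enzyme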
#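 Material: STEP (striatal-enriched tyrosine phosphatase) enzyme, cell-free; Compound dosing: 20 µM single dose in 1% DMSO; Technique: fluorescence read at 480 nm ex / 540 nm em; Times: reaction 20 min, ambient temperature; Medium: 50 mM Bis-Tris pH 6.0 with 2.5 mM DTT and 0.005% Tween 20; Also added: OMFP at 25 µM.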
# Scp-1 inhibitor = Scp-1 (human) phosphatase inhibition; Recombinant Scp1, phosphopeptide, malachite green phosphate absorbance; inhibition, % at 20 µM; 0.88% of 340,000 active; AID 493091;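 active = inhibition above about 50% at 20 µM, limit read from the data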;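 note: plate controls were DMSO wells with enzyme for no effect and wells lacking enzyme for full effect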
#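 Test system: SCP-1 catalytic domain; Buffer or medium: Acidic Tris acetate buffer with magnesium and detergent; Also added: Phosphorylated 17-residue peptide substrate; Compound: single 20 µM dose, 1% DMSO; Schedule: enzyme reaction 45 min at room temperature, colour 5 min, stabilisation 30 min; Signal: Phosphate-binding colour reagent, absorbance read at 630 nm.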
# LMPTP inh = blocks human LMPTP phosphatase | P24666 | recombinant LMPTP-A, OMFP fluorogenic substrate, fluorescence intensity | inhibition, % at 20 µM | 0.22% of 360,000 active | AID 651560;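 active = compounds that cut the enzyme signal by at least half of the control window in the single-dose screen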;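 note: plate controls were DMSO wells with enzyme plus substrate for no effect and substrate without enzyme for full effect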
#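 Assay system: LMPTP-A, protein tyrosine phosphatase of low molecular weight / Medium: pH 6.0 Bis-Tris buffer with DTT and Triton X-100 / Schedule: 50 min enzyme reaction at room temperature, protected from light / Measured by: endpoint fluorescence intensity from OMFP dephosphorylation / Read-out basis: % inhibition relative to no-enzyme and uninhibited control wells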
# FAS-TE inh = blocks the thioesterase domain of human fatty acid synthase | recombinant FAS-TE, OMFH fluorogenic substrate, fluorescence endpoint | inhibition, % at 15 µM | 0.67% of 360,000 active | P49327;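 active = compounds whose normalised, plate-corrected inhibition of enzyme fluorescence in the single-dose primary screen is 50% or more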;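 note: 0% = DMSO with enzyme and 100% = substrate without enzyme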
# Target sequence (P49327 whole entry, looked up, the tested form may be a part): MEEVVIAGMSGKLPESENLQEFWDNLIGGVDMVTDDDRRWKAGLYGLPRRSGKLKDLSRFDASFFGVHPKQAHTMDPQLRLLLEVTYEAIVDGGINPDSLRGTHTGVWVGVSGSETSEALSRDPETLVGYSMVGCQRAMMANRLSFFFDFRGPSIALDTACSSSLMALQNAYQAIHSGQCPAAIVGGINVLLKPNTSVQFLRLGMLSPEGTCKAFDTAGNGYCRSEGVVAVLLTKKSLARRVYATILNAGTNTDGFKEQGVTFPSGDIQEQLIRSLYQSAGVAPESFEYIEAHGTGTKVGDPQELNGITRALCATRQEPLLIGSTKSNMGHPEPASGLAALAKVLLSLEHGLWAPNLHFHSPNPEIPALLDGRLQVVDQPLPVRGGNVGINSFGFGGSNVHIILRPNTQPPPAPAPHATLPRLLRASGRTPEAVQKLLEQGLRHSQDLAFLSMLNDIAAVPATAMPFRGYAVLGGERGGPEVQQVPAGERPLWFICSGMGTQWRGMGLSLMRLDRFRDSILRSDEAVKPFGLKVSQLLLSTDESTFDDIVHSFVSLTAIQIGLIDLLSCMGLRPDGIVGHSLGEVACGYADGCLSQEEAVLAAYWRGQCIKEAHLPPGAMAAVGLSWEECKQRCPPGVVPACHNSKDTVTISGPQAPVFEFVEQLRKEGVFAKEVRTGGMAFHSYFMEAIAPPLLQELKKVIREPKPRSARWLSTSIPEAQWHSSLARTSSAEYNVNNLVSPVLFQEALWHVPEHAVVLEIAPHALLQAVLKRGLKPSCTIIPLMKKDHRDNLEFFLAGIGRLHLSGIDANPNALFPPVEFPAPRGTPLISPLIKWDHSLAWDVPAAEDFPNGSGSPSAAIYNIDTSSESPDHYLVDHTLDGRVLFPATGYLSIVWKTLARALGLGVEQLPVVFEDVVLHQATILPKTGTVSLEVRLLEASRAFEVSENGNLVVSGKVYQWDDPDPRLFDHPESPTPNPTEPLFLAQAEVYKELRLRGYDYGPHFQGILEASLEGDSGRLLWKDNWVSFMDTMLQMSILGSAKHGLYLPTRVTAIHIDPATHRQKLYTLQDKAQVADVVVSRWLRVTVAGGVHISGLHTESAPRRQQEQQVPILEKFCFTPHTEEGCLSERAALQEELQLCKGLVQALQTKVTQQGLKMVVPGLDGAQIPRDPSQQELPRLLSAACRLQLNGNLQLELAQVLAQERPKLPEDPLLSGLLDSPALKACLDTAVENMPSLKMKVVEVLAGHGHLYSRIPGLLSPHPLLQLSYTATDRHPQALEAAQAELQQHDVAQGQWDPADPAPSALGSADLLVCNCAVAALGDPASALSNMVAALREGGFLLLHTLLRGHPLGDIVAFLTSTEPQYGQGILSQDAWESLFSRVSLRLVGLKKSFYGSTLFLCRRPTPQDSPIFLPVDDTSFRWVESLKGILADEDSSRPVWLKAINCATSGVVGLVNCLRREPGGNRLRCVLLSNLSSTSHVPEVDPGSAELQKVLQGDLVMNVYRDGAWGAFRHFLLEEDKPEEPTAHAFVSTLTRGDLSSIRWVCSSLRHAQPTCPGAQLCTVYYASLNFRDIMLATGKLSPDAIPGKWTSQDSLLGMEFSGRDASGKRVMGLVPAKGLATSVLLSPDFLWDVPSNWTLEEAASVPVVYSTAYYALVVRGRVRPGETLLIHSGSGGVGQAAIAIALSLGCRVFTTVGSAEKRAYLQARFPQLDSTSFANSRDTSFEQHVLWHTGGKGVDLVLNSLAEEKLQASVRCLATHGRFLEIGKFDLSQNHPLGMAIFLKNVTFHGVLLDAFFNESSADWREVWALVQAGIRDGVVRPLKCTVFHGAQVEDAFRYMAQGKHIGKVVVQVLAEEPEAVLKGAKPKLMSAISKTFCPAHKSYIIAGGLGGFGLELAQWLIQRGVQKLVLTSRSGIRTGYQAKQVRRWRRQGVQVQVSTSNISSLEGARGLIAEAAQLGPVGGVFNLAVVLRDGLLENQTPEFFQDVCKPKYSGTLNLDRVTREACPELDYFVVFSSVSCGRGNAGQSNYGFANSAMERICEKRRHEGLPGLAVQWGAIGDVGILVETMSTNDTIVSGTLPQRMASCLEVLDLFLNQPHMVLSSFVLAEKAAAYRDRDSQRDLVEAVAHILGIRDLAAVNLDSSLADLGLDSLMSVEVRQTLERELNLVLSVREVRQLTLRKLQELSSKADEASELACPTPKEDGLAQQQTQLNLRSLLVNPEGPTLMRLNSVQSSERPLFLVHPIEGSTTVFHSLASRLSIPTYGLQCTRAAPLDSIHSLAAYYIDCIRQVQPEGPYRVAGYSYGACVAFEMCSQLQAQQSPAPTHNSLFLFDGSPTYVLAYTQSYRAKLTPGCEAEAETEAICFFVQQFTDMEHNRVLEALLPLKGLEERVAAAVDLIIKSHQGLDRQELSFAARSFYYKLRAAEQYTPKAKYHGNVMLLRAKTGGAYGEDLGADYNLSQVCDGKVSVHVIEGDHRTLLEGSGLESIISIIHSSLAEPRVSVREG
# * marks the source's active call; other numbers are inactive results; / = no result given.
SMILES,SUMO1-SIM PPI,STEP inh,Scp-1 inhibitor,LMPTP inh,FAS-TE inh
O=C1C=CC2=C3c4cc(O)c(O)cc4CC3(O)COC2=C1O (configuration not stated),58.0*,10.9,42.0,67.0*,4.0
O=C(Nc1nc2ccc(F)cc2s1)C1CCN(S(=O)(=O)c2cc([N+](=O)[O-])ccc2Cl)CC1,0.5,2.4,55.0*,3.1,29.0
Cc1cccn2c(=O)c(/C=C(\C#N)S(=O)(=O)c3ccccc3)c(N3CCN(Cc4ccccc4)CC3)nc12,2.5,4.4,9.9,2.8,13.7
O=C(NCc1ccccc1)c1ccc2nccnc2c1,-24.8,-1.2,-10.2,-0.9,-9.6
Cc1ccc2nc(NC(=O)C3CCN(S(=O)(=O)c4cc([N+](=O)[O-])ccc4Cl)CC3)sc2c1,2.7,0.2,63.7*,3.6,35.3
COc1ccc(NC(=O)[C@@H]2O[C@H](CO)[C@H](O)[C@H](O)[C@H]2O)cc1F,0.8,0.9,/,-1.6,-14.2
C[C@H]1CN([C@@H](C)CO)C(=O)c2cccc(NC(=O)Nc3ccc(C(F)(F)F)cc3)c2O[C@@H]1CN(C)Cc1ccc(Cl)c(Cl)c1,1.5,0.8,-10.3,7.5,77.2*
Cc1cccc(-c2nc(NCCCN3CCOCC3)c3ccccc3n2)c1,3.3,4.2,-8.5,67.0*,5.7
CCN1CCN(C(=O)N(CC(=O)Nc2ccc(C(N)=O)cc2)S(=O)(=O)c2ccc(C)cc2)CC1,-1.5,1.1,-1.9,1.0,-3.9
C[C@H](CO)N1C[C@H](C)[C@@H](CN(C)C(=O)NC2CCCCC2)Oc2c(NC(=O)Nc3ccc(C(F)(F)F)cc3)cccc2C1=O,-0.5,0.3,0.6,3.7,85.2*
CCS(=O)(=O)C1=NN2C(=N)/C(=C\c3ccc(SCc4ccco4)o3)C(=O)N=C2S1,50.3*,14.3,76.6*,42.0,-2.7
COc1cc(/C=C2\SC(=O)N(c3cccc(Cl)c3)C2=O)cc([N+](=O)[O-])c1O,2.3,97.6*,56.2*,82.2*,34.8
O=C(Nc1cc2cccc([N+](=O)[O-])c2oc1=O)c1cccs1,-9.1,3.3,-7.0,1.6,-7.4
CCN(C(=O)COC(=O)/C=C/c1ccco1)C1CCCCC1,-15.3,20.4,72.0*,6.6,0.9
Cc1ccc2oc(Nc3nc(-c4ccccc4)cc(=O)[nH]3)nc2c1,/,/,96.5*,/,/
COC(=O)c1ccccc1-n1cccc1C(=O)NP(=O)(N1CCOCC1)N1CCOCC1,0.1,3.3,-3.1,-2.1,-5.0
Cc1cccc(C)c1-n1nnnc1C(c1cc2ccccc2o1)N1CCN(C/C=C/c2ccccc2)CC1 (configuration not stated),1.4,6.2,/,5.9,21.5
C/C(=N\Nc1ccc(C(=O)O)cc1)c1ccc(S(=O)(=O)NCc2ccco2)cc1,-16.1,-1.3,-9.0,0.9,-0.2
CCOC(=O)c1ccc2c(c1)nc(-c1ccc(F)cc1)c1nccn12,47.8*,-0.6,-0.8,-1.0,-4.6
O=C(CSc1nc2ccccc2c(=O)[nH]1)c1ccc(O)cc1O,6.3,-5.5,-1.4,0.9,-4.9
Cc1nc(COC(=O)c2cc(O)c3ccccc3c2O)cs1,-19.2,-4.4,69.2*,0.9,14.2
O=C(NC(=S)Nc1ccc2oc(=O)ccc2c1)c1cc2ccccc2o1,74.6*,3.7,-7.3,7.7,-0.1
Cc1c(C(=O)OCC(C)C)[nH]c2c1C(=O)CC(c1ccco1)C2 (configuration not stated),9.5,3.1,7.1,69.4*,14.3
O=C(CSc1nnc(-c2ccco2)o1)c1ccccc1,1.3,5.0,-2.2,1.2,-1.4
C[C@H](CO)N1C[C@H](C)[C@@H](CN(C)C(=O)Nc2ccc(C(F)(F)F)cc2)Oc2c(NC(=O)Nc3ccccc3)cccc2C1=O,1.9,-2.9,-11.3,1.7,64.5*
SMILES,SUMO1-SIM PPI,STEP inh,Scp-1 inhibitor,LMPTP inh,FAS-TE inh
C[C@H]1CN([C@@H](C)CO)C(=O)CCCn2cc(nn2)CO[C@@H]1CN(C)C(=O)Nc1ccccc1C(F)(F)F,5.3,2.8,/,-1.1,-7.1
CCOc1cc2c(C#N)c(N(CC)CC)nc(N)c2c(N)n1,48.9*,7.5,1.7,19.6,3.3
CC1=C(C(=O)OC(C)C)C(c2ccc(Cl)cc2)n2c(sc(=Cc3ccc(OCC(=O)O)cc3)c2=O)=N1 (configuration not stated),105.9*,87.3*,/,87.9*,-2.3
Cc1ccc(N(C)S(=O)(=O)c2c(C)noc2/C=C/N(C)C)cc1,0.2,-1.5,-2.4,1.3,10.8
O=C1S/C(=C\C=C\c2ccco2)C(=O)N1c1ccc(O)cc1,-6.6,0.0,-0.2,18.3,0.1
CCN(CC)c1ccc2cc(C(=O)c3cccs3)c(=O)oc2c1,-25.4,-20.8,/,1.7,-49.9
Cc1ccc(S(=O)(=O)N2[C@H](CC(=O)Oc3ccccc3)OC[C@@H]2C(C)C)cc1,-1.3,/,/,2.2,/
CC(=O)c1ccc2c(c1)C1C=CCC1C(C(=O)O)N2 (configuration not stated),59.6*,70.2*,75.4*,11.6,2.0
COc1ccc(/C=C(/NC(=O)c2ccccc2)C(=O)N/N=C/c2cccs2)cc1OC,-13.4,2.4,3.1,0.8,-4.5
CC(=O)OC[C@]12CC[C@H]3[C@@](C)(CC[C@H]4C(C)(C)CCC[C@]34C)[C@@H]1CC(C1=CC(=O)OC1O)O2 (some centres not stated),74.3*,1.0,/,4.1,41.8
O=C(CSc1nnc(-c2ccco2)o1)c1ccc[nH]1,18.0,0.7,39.9,52.7*,-5.1
CCCCn1c(N)c(N(CCC(C)C)C(=O)c2cc(-c3ccco3)nc3ccccc23)c(=O)[nH]c1=O,0.9,11.5,61.4*,9.2,3.3
C[C@H](NC(=O)c1ncn2c1C(=O)N[C@@H](C)C2)C(=O)OC(C)(C)C,1.8,-0.7,/,-2.1,-8.2
CC(CC(=O)OCC(=O)Nc1ccc2[nH]c(=O)[nH]c2c1)c1ccccc1 (configuration not stated),46.1*,-1.5,4.8,0.2,0.9
O=C(O)c1cccc(-n2cccc2C=C2C(=O)c3ccccc3C2=O)c1,4.3,8.6,31.1,3.1,-0.5
O=c1cc(CSc2nc(NCc3ccccc3)c3ccccc3n2)nc2ccc(Cl)cn12,-15.5,0.1,0.6,53.3*,35.4
COc1ccc(C(=O)Nc2ccc(N3CCN(C(=O)c4cccs4)CC3)cc2)cc1Br,6.4,-1.4,-2.0,2.5,18.3
O=C1/C(=C/c2ccccc2)CCc2ccc(Cl)nc21,-30.8,-0.4,2.2,-0.3,-1.3
Cc1c(C(=O)OCC2CCCO2)[nH]c2c1C(=O)CC(c1ccco1)C2 (configuration not stated),19.4,2.9,83.9*,52.7*,4.4
Cc1cccc(OCCC(=O)NCC(=O)Nc2cccc(C)c2C)c1,2.5,1.4,-7.1,-0.3,-9.2
CCCCNC(=O)C1(C)CCCCN1C(=O)c1ccc(OC)c(C(F)(F)F)c1 (configuration not stated),-2.0,-2.2,/,0.0,-6.0
